Measurements: publication PMC10448495 (ACS Omega, 2023)

What was measured:
Type in all cases: in vivo
[1] = system: mice; experiment: Carrageenan-induced paw edema model; details: dose 10 mg/kg
In short: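 Thirty BALB-c mice randomised into five groups of six. Paw volume by digital plethysmometer at 0, 1, 2, 3, 4 and 5 h; percent inhibition from paw-volume increase, control versus treated. ANOVA/Dunnett's.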

[2] = system: mice (BALB-c); experiment: Hot plate assay; details: dose 10 mg/kg
[3] = system: mice (BALB-c); experiment: Acetic acid-induced writhing assay; details: 10 mg/kg i.p.
In short: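 BALB-c mice of either sex (18–22 g), fasted 2 h, six per group. Writhes counted starting 5 min after acid; percent analgesic effect derived. Mean ± S.E.M., ANOVA with Dunnett's test versus negative control.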

| Structure (SMILES) | paw volume ([1]; 1 h) | paw volume ([1]; 2 h) | paw volume ([1]; 3 h) | paw volume ([1]; 4 h) | paw volume ([1]; 5 h) | latency of nociceptive response ([2]; 0 min) [s] | latency of nociceptive response ([2]; 30 min) [s] | latency of nociceptive response ([2]; 60 min) [s] | latency of nociceptive response ([2]; 90 min) [s] | latency of nociceptive response ([2]; 120 min) [s] | no. of writhing (20 min) [3] |
| --- | --- | --- | --- | --- | --- | --- | --- | --- | --- | --- | --- |
| O=C(O)Cc1ccccc1Nc1c(Cl)cccc1Cl [diclofenac–Na, diclofenac sodium] | 2.283 ± 0.201 | 2.142 ± 0.105 | 2.004 ± 0.224 | 2.010 ± 0.185 | 2.019 ± 0.022 |  |  |  |  |  |  |
| COc1cccc(C2(O)CCCCC2CN(C)C)c1 (stereo not shown) [tramal, tramadol] |  |  |  |  |  | 10.32 ± 0.57 | 26.22 ± 1.07 | 25.45 ± 2.52 | 20.37 ± 0.88 | 20.07 ± 1.66 |  |
| COc1ccc2c(c1)c(CC(=O)O)c(C)n2C(=O)c1ccc(Cl)cc1 [indomethacin] | 2.462 ± 0.032 | 2.207 ± 0.218 | 2.100 ± 0.122 | 2.128 ± 0.370 | 2.184 ± 0.632 |  |  |  |  |  | 17.04 ± 1.22 |
